Experiment [1] relates to Bovine brain tubulin (colchicine site). Briefly: Inhibition of [3H]colchicine binding to tubulin. The settings on record: tubulin 1 μM, colchicine 5 μM, tested compound 1 μM.
The test system of experiment [2] is murine leukemia L1210 cells. The experiment in a line: Cell growth inhibitory activity, L1210. Type of experiment: cell-based. The settings on record: Mus musculus, L1210, 48 h, read-out: IC50 (proliferation) L1210. In short, it runs like this: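 Murine leukaemia L1210 cells grown with varying concentrations of test compound at 37 °C for two days; cell number counted on a Coulter counter. IC50 is the concentration inhibiting cell proliferation by 50%, taken from dose–response curves. Mean ± SE of at least three independent experiments.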

The test system of experiment [3] is murine mammary carcinoma FM3A cells. The experiment in a line: Cell growth inhibitory activity, FM3A. The settings on record: Mus musculus, 48 h, read-out: IC50 (proliferation) FM3A. The class given is cell-based.
The test system of experiment [4] is L1210, FM3A, Molt/4 and CEM cells. The experiment in a line: Cell growth inhibitory activity, range over the four cell lines. The settings on record: for IC50: read-out: IC50-values range against the four cell lines. Type of experiment: cell-based. In short, it runs like this: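 Cells incubated with test compound at 37 °C for two days (L1210, FM3A) or three days (Molt 4, CEM). Cell number counted with a Coulter counter. IC50 taken as the concentration giving 50% inhibition of proliferation, from dose–response curves. Mean ± SE of at least three independent experiments.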

Another experiment relates to K562 cells. The experiment in a line: Flow cytometric analysis of cell cycle distribution. Type of experiment: cell-based, human. The settings on record: 24 h, compound at its 24 h IC50, propidium iodide. Background: Flow cytometry measures light scatter and fluorescence of single cells or particles in a stream.

As to `COc1ccc(/C=C\c2cc(OC)c(OC)c(OC)c2)cc1O` [CA-4 (1), combretastatin A-4], the “Colchicine binding % ± SD (inhibition of [3H]colchicine binding)” value in experiment [1] was 86 ± 3%. Further, in experiment [2], the IC50 was determined as 0.0028 ± 0.0011 µM.

Take `COc1ccc2c(N)c(C(=O)c3cc(OC)c(OC)c(OC)c3)[nH]c2c1` [Compound 3a]: the IC50 in experiment [2] is 0.97 ± 0.024 µM; in experiment [3], 1.6 ± 0.03 µM.

For `COc1ccc2c(N)c(C(=O)c3cc(OC)c(OC)c(OC)c3)n(C)c2c1` [Compound 4a], the figures for the IC50 in experiment [2] and in experiment [3] were 0.069 ± 0.037 µM and 0.097 ± 0.003 µM, respectively.

Turning to `COc1cc(C(=O)c2oc3cccc(OC)c3c2N)cc(OC)c1OC` [Compound 5b, (3-Amino-4-methoxybenzofuran-2-yl)(3,4,5-trimethoxyphenyl)methanone], the “Fold less active than 5d in the four cell lines” value in experiment [4] (antiproliferative activity relative to 5d) was “over 10 fold”.

Take `COc1ccc2c(N)c(C(=O)c3cc(OC)c(OC)c(OC)c3)oc2c1` [Compound 5d, (3-Amino-6-methoxybenzofuran-2-yl)(3,4,5-trimethoxyphenyl)methanone]: in the experiment on K562 cells, the “Effect on cell cycle distribution” value was “accumulate in late S phase”. In experiment [4], the IC50 is 0.087 to 0.43 µM.

Take `COc1ccc2c(N(C)C)c(C(=O)c3cc(OC)c(OC)c(OC)c3)oc2c1` [Compound 5i, (3-(Dimethylamino)-6-methoxybenzofuran-2-yl) (3,4,5-trimethoxyphenyl)methanone]: in the experiment with K562 cells, the “Effect on cell cycle distribution” value is “accumulation of cells in G2-M”. Moreover, the IC50 in experiment [4] lay in the range of 0.048 to 0.075 µM.

Consider `COc1ccc2c(NC(=O)CCl)c(C(=O)c3cc(OC)c(OC)c(OC)c3)oc2c1` [Compound 5l, (3-chloroacetylamino-6-methoxybenzofuran-2-yl)(3,4,5-trimethoxyphenyl)methanone], for which the “Effect on cell cycle distribution” value in the experiment on K562 cells is “accumulate in late S phase”.

Turning to `COc1ccc2c(NC(=O)CI)c(C(=O)c3cc(OC)c(OC)c(OC)c3)oc2c1` [Compound 5n, (3-iodoacetylamino-6-methoxybenzofuran-2-yl)(3,4,5-trimethoxyphenyl)methanone], the “Effect on cell cycle distribution” value in the experiment with K562 cells is listed as “greatest percentage increase in the percentage of cells in apoptotic cells (subG0-G1 peak)”.

The values are drawn from paper PMC2574800 (Bioorganic & medicinal chemistry, 2008).
